Data on 26 compounds can be found in ChEMBL document CHEMBL2390925, “Further studies on 2-arylacetamide pyridazin-3(2H)-ones: design, synthesis and evaluation of 4,6-disubstituted analogs as formyl peptide receptors (FPRs) agonists” (Eur J Med Chem, 2013).

The subject of series [1] is HL-60. Put plainly: Cytotoxicity against human wild type HL60 cells at 5 to 20 uM after 60 mins by CellTitre-Glo luminescent assay. The conditions noted are these: hl-60, 1 h. The class given is cell-based. In outline: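 Wild-type HL-60 cells at 3×10^4 cells/well were exposed to 5, 10 or 20 µM compound for 60 min at 37 °C in 5% CO2. Samples were equilibrated to room temperature for 30 min before the CellTiter-Glo luminescence read. Triplicate samples; the experiment was representative of two.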

The next series deals with T1, fMet-Leu-Phe receptor (Homo sapiens, UniProt P21462).
T1 sequence (P21462 whole entry): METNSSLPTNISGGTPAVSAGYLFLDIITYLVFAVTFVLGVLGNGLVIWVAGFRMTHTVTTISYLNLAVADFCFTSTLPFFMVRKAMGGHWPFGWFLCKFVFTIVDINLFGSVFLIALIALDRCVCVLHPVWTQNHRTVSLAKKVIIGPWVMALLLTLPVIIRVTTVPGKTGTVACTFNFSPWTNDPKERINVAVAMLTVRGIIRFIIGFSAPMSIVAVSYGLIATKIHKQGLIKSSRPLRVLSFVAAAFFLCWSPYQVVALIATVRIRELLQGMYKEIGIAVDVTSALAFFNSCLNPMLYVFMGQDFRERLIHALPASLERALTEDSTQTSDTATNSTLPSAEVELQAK
Kind of series: Agonist activity at FPR1 (unknown origin) transfected in human HL60 cells assessed as induction of Ca2+ mobilization. The class given is functional, cell-based, HL-60. Background: Calcium assays in cells follow changes in intracellular calcium, usually with a dye or a luminescent sensor.

The target of series [2] is T2, N-formyl peptide receptor 2 (Homo sapiens, UniProt P25090).
T2 sequence (P25090 whole entry): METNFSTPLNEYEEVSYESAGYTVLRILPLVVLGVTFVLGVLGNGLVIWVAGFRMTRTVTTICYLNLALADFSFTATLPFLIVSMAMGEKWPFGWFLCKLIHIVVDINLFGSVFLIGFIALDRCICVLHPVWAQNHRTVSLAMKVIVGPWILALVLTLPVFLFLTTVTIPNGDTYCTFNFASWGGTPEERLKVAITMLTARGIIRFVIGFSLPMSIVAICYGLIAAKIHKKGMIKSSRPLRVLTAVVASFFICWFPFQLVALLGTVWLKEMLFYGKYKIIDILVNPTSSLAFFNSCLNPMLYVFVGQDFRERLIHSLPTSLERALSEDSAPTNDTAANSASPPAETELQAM
Kind of series: Agonist activity at FPR2 (unknown origin) transfected in human HL60 cells assessed as induction of Ca2+ mobilization. The class given is functional, cell-based, HL-60.

The subject of series [3] is HL-60. Kind of series: Effect on Ca2+ mobilization in human wild type HL60 cells. The class given is functional, cell-based. The procedure, abridged: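 Wild-type, non-transfected HL-60 cells, grown without G418, were run in the same Fluo-4 Ca2+ flux assay. Fluorescence was monitored every 5 s for 240 s at room temperature.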
For series [4], the target named is T3, N-formyl peptide receptor 3 (Homo sapiens, UniProt P25089).
T3 sequence (P25089 whole entry): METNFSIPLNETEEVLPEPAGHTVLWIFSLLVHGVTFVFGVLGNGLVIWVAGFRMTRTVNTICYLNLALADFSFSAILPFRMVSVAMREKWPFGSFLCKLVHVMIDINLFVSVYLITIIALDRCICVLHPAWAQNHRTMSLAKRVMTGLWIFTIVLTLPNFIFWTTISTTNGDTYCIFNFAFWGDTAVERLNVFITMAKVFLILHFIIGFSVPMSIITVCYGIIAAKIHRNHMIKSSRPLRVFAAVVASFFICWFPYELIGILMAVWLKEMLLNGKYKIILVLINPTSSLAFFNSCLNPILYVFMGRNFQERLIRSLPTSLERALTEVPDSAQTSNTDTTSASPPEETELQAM
Kind of series: Agonist activity at FPR3 (unknown origin) transfected in human HL60 cells assessed as induction of Ca2+ mobilization. The class given is cell-based, HL-60.

A word on the EC50: it is the concentration giving half of the maximal effect.

`COc1cccc(Cc2cc(-c3cccs3)nn(CC(=O)Nc3ccc(F)cc3)c2=O)c1`: the Activity entry with HL-60 [1] is “Non-toxic”. The EC50 (on fMet-Leu-Phe receptor; in series [2]; with HL-60 [3]; in series [4]) was over 50 µM in each case.

Take `COc1cccc(Cc2cc(-c3ccccc3)nn(CC(=O)Nc3ccc(F)cc3)c2=O)c1`: the Activity entry with HL-60 [1] was “Non-toxic”. The EC50 (at fMet-Leu-Phe receptor; in series [2]; in the series with HL-60 [3]; in series [4]) was over 50 µM each time.

Take `COc1ccc(Cc2cc(-c3ccc(F)cc3)nn(CC(=O)Nc3ccc(Br)cc3)c2=O)cc1`: the Activity result in the series on HL-60 [1] was “Non-toxic”. Further, the concentration giving a half-maximal response (EC50) (at fMet-Leu-Phe receptor; in series [2]; in the series on HL-60 [3]; in series [4]) was over 50 µM throughout.

Regarding `Cc1cc(Cc2ccc(C(F)(F)F)cc2)c(=O)n(CC(=O)Nc2ccc(Br)cc2)n1`, in the series with HL-60 [1], the Activity entry is given as “Non-toxic”. In addition, the concentration for a half-maximal effect (EC50) (on fMet-Leu-Phe receptor; in series [2]; with HL-60 [3]; in series [4]) was over 50 µM throughout.

As to `Cc1cc(Cc2cccc(Br)c2)c(=O)n(CC(=O)Nc2ccc(Br)cc2)n1`, the Activity result with HL-60 [1] was “Non-toxic”. In addition, the EC50 (at fMet-Leu-Phe receptor; in series [2]; with HL-60 [3]; in series [4]) was over 50 µM in each case.

As to `Cc1cc(Cc2ccccc2)c(=O)n(CC(=O)Nc2ccc(F)cc2)n1`, the Activity result with HL-60 [1] was “Non-toxic”. The concentration for a half-maximal effect (EC50) (at fMet-Leu-Phe receptor; in series [2]; in the series on HL-60 [3]; in series [4]) was over 50 µM in each case.

`Cc1cc(Cc2ccc(C#N)cc2)c(=O)n(CC(=O)Nc2ccc(Br)cc2)n1`: the Activity entry in the series with HL-60 [1] is listed as “Non-toxic”. Besides, the 50% effective concentration (EC50) (at fMet-Leu-Phe receptor; in series [2]; with HL-60 [3]; in series [4]) was over 50 µM each time.

Consider `COc1ccc(Cc2cc(Cc3ccccc3)nn(CC(=O)Nc3ccc(Br)cc3)c2=O)cc1`, for which the Activity result with HL-60 [1] was “Non-toxic”. Besides, the EC50 (on fMet-Leu-Phe receptor; in series [2]; in the series with HL-60 [3]; in series [4]) was over 50 µM in each case.

On to `Cc1ccc(=O)n(CC(=O)Nc2ccc(I)cc2)n1`, for which the Activity entry in the series with HL-60 [1] is “Non-toxic”. In addition, the EC50 (at fMet-Leu-Phe receptor; in series [2]; in the series on HL-60 [3]; in series [4]) was over 50 µM in each case.

Take `COc1ccc(Cc2cc(-c3cccs3)nn(CC(=O)Nc3ccc(Br)cc3)c2=O)cc1`: the Activity result in the series on HL-60 [1] is reported as “Non-toxic”. Also, the concentration for a half-maximal effect (EC50) (at fMet-Leu-Phe receptor; in series [2]; in the series with HL-60 [3]; in series [4]) was over 50 µM in each case.

On to `COc1cc(Cc2cc(C)nn(CC(=O)Nc3ccc(Br)cc3)c2=O)cc(OC)c1`, for which, in the series on HL-60 [1], the Activity entry is given as “Non-toxic”. Moreover, the 50% effective concentration (EC50) (at fMet-Leu-Phe receptor; in series [2]; in the series on HL-60 [3]; in series [4]) was over 50 µM throughout.

Consider `COc1ccc(Cc2cc(-c3ccc(OC)cc3)nn(CC(=O)Nc3ccc(Br)cc3)c2=O)cc1`, for which the Activity result with HL-60 [1] is recorded as “Non-toxic”. For the same compound, the EC50 (at fMet-Leu-Phe receptor; in series [2]; in the series on HL-60 [3]; in series [4]) was over 50 µM each time.

Take `COc1ccc(-c2cc(Cc3cccc(OC)c3)c(=O)n(CC(=O)Nc3ccc(F)cc3)n2)cc1`: the Activity result in the series with HL-60 [1] is given as “Non-toxic”. For the same compound, the EC50 (at fMet-Leu-Phe receptor; in series [2]; with HL-60 [3]; in series [4]) was over 50 µM each time.

For `COc1ccc(Cc2cc(-c3ccc(C)cc3)nn(CC(=O)Nc3ccc(Br)cc3)c2=O)cc1`, the Activity entry with HL-60 [1] is reported as “Non-toxic”. Also, the half-maximal effective concentration (EC50) (on fMet-Leu-Phe receptor; in series [2]; with HL-60 [3]; in series [4]) was over 50 µM each time.

With `COc1ccc(-c2cc(Cc3cccc(OC)c3)c(=O)n(CC(=O)Nc3ccc4c(c3)OCO4)n2)cc1`, in the series with HL-60 [1], the Activity entry is given as “Non-toxic”. Besides, the EC50 (at fMet-Leu-Phe receptor; in series [2]; in the series with HL-60 [3]; in series [4]) was over 50 µM each time.

In the case of `COc1cccc(Cc2cc(-c3ccc(C)cc3)nn(CC(=O)Nc3ccc4c(c3)OCO4)c2=O)c1`, the Activity result in the series on HL-60 [1] is “Non-toxic”. Moreover, the concentration for a half-maximal effect (EC50) (at fMet-Leu-Phe receptor; in series [2]; in the series on HL-60 [3]; in series [4]) was over 50 µM throughout.

For `COc1cccc(Cc2cc(-c3ccc(F)cc3)nn(CC(=O)Nc3ccc4c(c3)OCO4)c2=O)c1`, in the series with HL-60 [1], the Activity entry is listed as “Non-toxic”. Further, the EC50 (on fMet-Leu-Phe receptor; in series [2]; in the series with HL-60 [3]; in series [4]) was over 50 µM in each case.

Take `Cc1cc(NC(=O)c2ccc(Br)cc2)c(=O)n(CC(=O)Nc2ccc(Br)cc2)n1`: the Activity result in the series with HL-60 [1] was “Non-toxic”. For the same compound, the EC50 (at fMet-Leu-Phe receptor; in series [2]; in the series with HL-60 [3]; in series [4]) was over 50 µM each time.

Take `COc1cccc(Cc2cc(-c3ccc(F)cc3)nn(CC(=O)Nc3ccc(F)cc3)c2=O)c1`: the Activity entry with HL-60 [1] is “Non-toxic”. For the same compound, the EC50 (on fMet-Leu-Phe receptor; in series [2]; in the series with HL-60 [3]; in series [4]) was over 50 µM in each case.

With `COc1cccc(Cc2cc(-c3cccs3)nn(CC(=O)Nc3ccc4c(c3)OCO4)c2=O)c1`, in the series with HL-60 [1], the Activity entry was “Non-toxic”. Besides, the EC50 (at fMet-Leu-Phe receptor; in series [2]; in the series with HL-60 [3]; in series [4]) was over 50 µM in each case.

Regarding `COc1cccc(Cc2cc(-c3ccc(Cl)cc3)nn(CC(=O)Nc3ccc(F)cc3)c2=O)c1`, the Activity result in the series with HL-60 [1] is “Non-toxic”. The EC50 (on fMet-Leu-Phe receptor; in series [2]; in the series on HL-60 [3]; in series [4]) was over 50 µM in each case.

With `COc1cccc(Cc2cc(-c3ccccc3)nn(CC(=O)Nc3ccc4c(c3)OCO4)c2=O)c1`, the Activity entry in the series with HL-60 [1] is recorded as “Non-toxic”. Further, the concentration for a half-maximal effect (EC50) (on fMet-Leu-Phe receptor; in series [2]; in the series with HL-60 [3]; in series [4]) was over 50 µM throughout.

Regarding `COc1cccc(Cc2cc(-c3ccc(C)cc3)nn(CC(=O)Nc3ccc(F)cc3)c2=O)c1`, in the series with HL-60 [1], the Activity entry is “Non-toxic”. The EC50 (on fMet-Leu-Phe receptor; in series [2]; in the series with HL-60 [3]; in series [4]) was over 50 µM in each case.

With `COc1cccc(Cc2cc(-c3ccc(Cl)cc3)nn(CC(=O)Nc3ccc4c(c3)OCO4)c2=O)c1`, in the series on HL-60 [1], the Activity entry is reported as “Non-toxic”. Also, the EC50 (at fMet-Leu-Phe receptor; in series [2]; with HL-60 [3]; in series [4]) was over 50 µM each time.

In the case of `COc1ccc(Cc2cc(-c3ccc(Cl)cc3)nn(CC(=O)Nc3ccc(Br)cc3)c2=O)cc1`, in the series on HL-60 [1], the Activity result is given as “Non-toxic”. Also, the EC50 (at fMet-Leu-Phe receptor; in series [2]; with HL-60 [3]; in series [4]) was over 50 µM in each case.

Turning to `CC1=NN(CC(=O)Nc2ccc(I)cc2)C(=O)CC1`, in the series with HL-60 [1], the Activity result is “Non-toxic”. Further, the half-maximal effective concentration (EC50) (at fMet-Leu-Phe receptor; in series [2]; in the series with HL-60 [3]; in series [4]) was over 50 µM throughout.
